Experiments:
Conditions in all cases: in vivo
[1] = tested on: Rattus norvegicus; test: Biodistribution in liver of Immature Female rat after 12 hour administration of 3 micro Ci (111 kBq) in the absence of 60 microg estradiol; format: ADME, organism-based
Method in brief: (§1)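 Immature female Long Evans rats (21–24 days, 45–70 g), unanesthetized in retention cages, given 3 µCi (111 kBq) 125I-labeled steroid i.v. via lateral tail vein. Vehicle was ethanol diluted in saline containing 1% Tween-80, giving 9% ethanol final. The blocking group received 60 µg unlabeled estradiol co-injected. Rats were killed under ether by axillary bleeding, and tissues were KCl-washed and gamma-counted. Data are %ID/g, mean ± SE, n=3–5.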

[2] = tested on: Rattus norvegicus; test: Biodistribution in liver of Immature Female rat after 1 hr administration of 3 micro Ci (111 kBq) in the presence of (+E2); format: ADME, organism-based; method in brief: as §1
[3] = tested on: Rattus norvegicus; test: Biodistribution in lungs of Immature Female rat after 3 hour administration of 3 micro Ci (111 kBq) in the absence of 60 microg estradiol; format: ADME, organism-based, Lung; method in brief: as §1
[4] = tested on: Rattus norvegicus; test: Biodistribution in thyroid of Immature Female rat after 5 hour administration of 3 micro Ci (111 kBq) in the absence of 60 microg estradiol; format: ADME, organism-based, Thyroid gland
Method in brief: (§2)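 Immature female Long Evans rats (21–24 days, 45–70 g), three to five per group, given 125I-labeled steroid (3 μCi, 111 kBq) by lateral tail vein without anesthesia. Vehicle: ethanol diluted in saline with 1% Tween-80, final ethanol 9%, 0.22 μm filtered. +E2 groups received 60 μg unlabeled estradiol co-injected. Killed under ether at set times; tissues KCl-washed, blotted, weighed, gamma counted; %ID/g, mean with SE.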

[5] = tested on: Rattus norvegicus; test: Biodistribution in muscle of Immature Female rat after 5 hour administration of 3 micro Ci (111 kBq) in the absence of 60 microg estradiol; format: ADME, organism-based, Muscle tissue; method in brief: as §2
[6] = tested on: Rattus norvegicus; test: Biodistribution in blood of Immature Female rat after 3 hour administration of 3 micro Ci (111 kBq) in the absence of 60 microg estradiol; format: ADME, organism-based; method in brief: as §1
[7] = tested on: Rattus norvegicus; test: Biodistribution in blood of Immature Female rat after 12 hour administration of 3 micro Ci (111 kBq) in the absence of 60 microg estradiol; format: ADME, organism-based; method in brief: as §1
[8] = tested on: Rattus norvegicus; test: Biodistribution in lungs of Immature Female rat after 1 hr administration of 3 micro Ci (111 kBq) in the presence of (+E2); format: ADME, organism-based, Lung; method in brief: as §1
[9] = tested on: Rattus norvegicus; test: Biodistribution in fat of Immature Female rat after 1 hr administration of 3 micro Ci (111 kBq) in the absence of 60 microg estradiol; format: ADME, organism-based, Adipose tissue; method in brief: as §1
[10] = tested on: Rattus norvegicus; test: Biodistribution in spleen of Immature Female rat after 5 hour administration of 3 micro Ci (111 kBq) in the absence of 60 microg estradiol; format: ADME, organism-based; method in brief: as §2
[11] = tested on: Rattus norvegicus; test: Biodistribution in liver of Immature Female rat after 5 hour administration of 3 micro Ci (111 kBq) in the absence of 60 microg estradiol; format: ADME, organism-based; method in brief: as §1
[12] = tested on: Rattus norvegicus; test: Biodistribution in fat of Immature Female rat after 1 hr administration of 3 micro Ci (111 kBq) in the presence of (+E2); format: ADME, organism-based, Adipose tissue; method in brief: as §1
[13] = tested on: Rattus norvegicus; test: Biodistribution in spleen of Immature Female rat after 1 hr administration of 3 micro Ci (111 kBq) in the absence of 60 microg estradiol; format: ADME, organism-based; method in brief: as §2
[14] = tested on: Rattus norvegicus; test: Biodistribution in uterus of Immature Female rat after 3 hour administration of 3 micro Ci (111 kBq) in the absence of 60 microg estradiol; format: ADME, organism-based
Method in brief: (§3)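 Immature female Long Evans rats (21–24 days, 45–70 g), 3–5 per group, unanesthetized in retention cages, given 3 μCi (111 kBq) 125I-labeled steroid by lateral tail vein. Vehicle: ethanol diluted with saline containing 1% Tween-80, final ethanol 9%. +E2 group co-injected 60 μg unlabeled estradiol (1 h only). Killed under ether; tissues KCl-washed, weighed, gamma-counted. Output: %ID/g (mean, SE) and uterus to blood or nontarget (muscle, spleen, lungs) ratios.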

[15] = tested on: Rattus norvegicus; test: Biodistribution in kidney of Immature Female rat after 5 hour administration of 3 micro Ci (111 kBq) in the absence of 60 microg estradiol; format: ADME, organism-based; method in brief: as §1
[16] = tested on: Rattus norvegicus; test: Biodistribution in lungs of Immature Female rat after 12 hour administration of 3 micro Ci (111 kBq) in the absence of 60 microg estradiol; format: ADME, organism-based, Lung; method in brief: as §1
[17] = tested on: Rattus norvegicus; test: Biodistribution in uterus of Immature Female rat after 12 hour administration of 3 micro Ci (111 kBq) in the absence of 60 microg estradiol; format: ADME, organism-based; method in brief: as §3
[18] = tested on: Rattus norvegicus; test: Biodistribution in uterus / spleen, muscle, lungs of Immature Female rat after 5 hour administration of 3 micro Ci (111 kBq) in the absence of 60 microg estradiol; format: ADME, organism-based
Method in brief: (§4)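 Same in vivo procedure: immature female Long Evans rats (21–24 days), three to five per group, 3 μCi (111 kBq) tracer i.v. via tail vein in 9% ethanol/saline/1% Tween-80, ± 60 μg estradiol co-injected at 1 h. Uterus %ID/g (gamma counting) divided by blood, or by nontarget organ (muscle, spleen, lungs), %ID/g to give ratios.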

[19] = tested on: Rattus norvegicus; test: Biodistribution in uterus / blood of Immature Female rat after 1 hr administration of 3 micro Ci (111 kBq) in the absence of 60 microg estradiol; format: ADME, organism-based; method in brief: as §4
[20] = tested on: Rattus norvegicus; test: Biodistribution in uterus / spleen, muscle, lungs of Immature Female rat after 12 hour administration of 3 micro Ci (111 kBq) in the absence of 60 microg estradiol; format: ADME, organism-based; method in brief: as §4
[21] = tested on: Rattus norvegicus; test: Biodistribution in kidney of Immature Female rat after 1 hr administration of 3 micro Ci (111 kBq) in the presence of (+E2); format: ADME, organism-based; method in brief: as §1
[22] = tested on: Rattus norvegicus; test: Biodistribution in muscle of Immature Female rat after 1 hr administration of 3 micro Ci (111 kBq) in the absence of 60 microg estradiol; format: ADME, organism-based, Muscle tissue; method in brief: as §2
[23] = tested on: Rattus norvegicus; test: Biodistribution in kidney of Immature Female rat after 12 hour administration of 3 micro Ci (111 kBq) in the absence of 60 microg estradiol; format: ADME, organism-based; method in brief: as §1
[24] = tested on: Rattus norvegicus; test: Biodistribution in uterus / spleen, muscle, lungs of Immature Female rat after 1 hr administration of 3 micro Ci (111 kBq) in the presence of (+E2); format: ADME, organism-based; method in brief: as §4
[25] = tested on: Rattus norvegicus; test: Biodistribution in uterus / blood of Immature Female rat after 1 hr administration of 3 micro Ci (111 kBq) in the presence of (+E2); format: ADME, organism-based; method in brief: as §4
[26] = tested on: Rattus norvegicus; test: Biodistribution in thyroid of Immature Female rat after 1 hr administration of 3 micro Ci (111 kBq) in the presence of (+E2); format: ADME, organism-based, Thyroid gland; method in brief: as §2
[27] = tested on: Rattus norvegicus; test: Biodistribution in uterus / spleen, muscle, lungs of Immature Female rat after 1 hr administration of 3 micro Ci (111 kBq) in the absence of 60 microg estradiol; format: ADME, organism-based; method in brief: as §4
[28] = tested on: Rattus norvegicus; test: Biodistribution in fat of Immature Female rat after 5 hour administration of 3 micro Ci (111 kBq) in the absence of 60 microg estradiol; format: ADME, organism-based, Adipose tissue; method in brief: as §1
[29] = tested on: Rattus norvegicus; test: Biodistribution in lungs of Immature Female rat after 5 hour administration of 3 micro Ci (111 kBq) in the absence of 60 microg estradiol; format: ADME, organism-based, Lung; method in brief: as §1
[30] = tested on: Rattus norvegicus; test: Biodistribution in kidney of Immature Female rat after 3 hour administration of 3 micro Ci (111 kBq) in the absence of 60 microg estradiol; format: ADME, organism-based; method in brief: as §1
[31] = tested on: Rattus norvegicus; test: Biodistribution in blood of Immature Female rat after 1 hr administration of 3 micro Ci (111 kBq) in the absence of 60 microg estradiol; format: ADME, organism-based; method in brief: as §1

Compound | ID/g [1] | ID/g [2] | ID/g [3] | ID/g [4] | ID/g [5] | ID/g [6] | ID/g [7] | ID/g [8] | ID/g [9] | ID/g [10] | ID/g [11] | ID/g [12] | ID/g [13] | ID/g [14] | ID/g [15] | ID/g [16] | ID/g [17] | ID/g [18] | uterus/blood ratio [19] | ID/g [20] | further results
CO[C@H]1C[C@@]2(C)[C@@H](CC[C@@]2(O)/C=C\I)[C@@H]2CCc3cc(O)c(F)cc3[C@H]21 | 0.65% | 10.39% | 0.54% | 1210% | 0.29% | 0.45% | 0.17% | 1.52% | 1.71% | 0.38% | 1.12% | 4.78% | 0.59% | 9.59% | 0.71% | 0.13% | 6.45% | 25.79% | 15.7 | 33.82% | ID/g [21]: 2.83%; ID/g [22]: 0.58%; ID/g [23]: 0.29%; ID/g [24]: 0.64%; ID/g [25]: 1.12%; ID/g [26]: 170%; ID/g [27]: 13.04%; ID/g [28]: 0.66%; ID/g [29]: 0.35%; ID/g [30]: 1.02%; ID/g [31]: 0.54%
CO[C@H]1C[C@@]2(C)[C@@H](CC[C@@]2(O)/C=C/I)[C@@H]2CCc3c(ccc(O)c3F)[C@H]21 | 2.28% | 3.24% | 0.69% | 274% | 0.45% | 0.26% | 0.1% | 1.95% | 2.68% | 0.39% | 2.72% | 2.3% | 0.79% | 10.45% | 0.94% | 0.3% | 12.64% | 26.5% | 30.4 | 50.9% | ID/g [21]: 1.28%; ID/g [22]: 0.98%; ID/g [23]: 0.49%; ID/g [24]: 1.02%; ID/g [25]: 3.57%; ID/g [26]: 71%; ID/g [27]: 9.17%; ID/g [28]: 1.69%; ID/g [29]: 0.52%; ID/g [30]: 1.3%; ID/g [31]: 0.26%
